Laboratory results taken from ChEMBL document CHEMBL1136979, “Discovery of 4-anilino-N-methylthieno[3,2-d]pyrimidines and 4-anilino-N-methylthieno[2,3-d]pyrimidines as potent apoptosis inducers” (Bioorg Med Chem Lett, 2009).

What was measured:
[1] = tested on: T47D; experiment: Induction of apoptosis in human T47D cells assessed as caspase activation after 48 hrs by HTS assay; assay type: functional, cell-based
Summary of the method: (§1)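 Cell-based caspase activation HTS assay that reads cleavage of a fluorescent caspase-3 substrate in human breast cancer T47D or non-small cell lung cancer H1299 cells. Cells were exposed to compound for 48 h. EC50 is the mean ± SEM of three or more experiments.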

[2] = tested on: NCI-H1299; experiment: Induction of apoptosis in human H1299 cells assessed as caspase activation after 48 hrs by HTS assay; assay type: functional, cell-based; conditions: NCI-H1299, 48 h; summary of the method: as §1
[3] = Inhibition of tubulin polymerization by high-throughput assay
[4] = tested on: MX1; experiment: Antitumor activity against human MX1 cells xenografted in iv dosed Crl:Nu/Nu-nuBR mouse assessed as tumor growth inhibition administered as single dose; assay type: functional, organism-based
Summary of the method: (§2)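 Nude (Crl:Nu/Nu-nuBR) mice bore established MX-1 xenografts of about 100 mm³. Compound was given iv as single doses of 35, 50 or 75 mg/kg on day 1, or at 7 mg/kg daily on days 1–5, against a vehicle group. Tumor growth inhibition was assessed against vehicle, with significance by Student's t-test.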

[5] = tested on: MX1; experiment: Antitumor activity against human MX1 cells xenografted in Crl:Nu/Nu-nuBR mouse assessed as tumor growth inhibition at 75 mg/kg, iv administered as single dose; assay type: functional; conditions: read-out: TGI; summary of the method: as §2
[6] = tested on: Mus musculus; experiment: Toxicity in Crl:Nu/Nu-nuBR mouse assessed as maximum body weight decrease at 75 mg/kg, iv administered as single dose; assay type: organism-based; design: dose 75 mg/kg, route intravenous; scale not given: the % may be the effect or the level left; conditions: in vivo

SMILES	EC50 [1]	EC50 [2]	IC50 [3]	Activity [4]	inhibition in vivo at 75 mg/kg [5]	Activity [6]
COc1cc(OC)cc(N(C)c2ncnc3ccsc23)c1	> 10000 nM	> 10000 nM	–	–	–	–
COc1ccc(N(C)c2nc(C)nc3ccccc23)cc1 [VERUBULIN]	2 nM	6 nM	–	–	–	–
COc1cc2c(c(OC)c1OC)-c1ccc(OC)c(=O)cc1[C@@H](NC(C)=O)CC2 [COLCHICINE]	9 nM	50 nM	500 nM	–	–	–
COc1ccc(Nc2ncnc3ccsc23)cc1	> 10000 nM	> 10000 nM	–	–	–	–
COc1ccc(N(C)c2ncnc3sccc23)cc1	22 nM	44 nM	< 1000 nM	–	–	–
COc1ccc(OC)c(N(C)c2ncnc3ccsc23)c1	2600 nM	5000 nM	–	–	–	–
COc1ccc(N(C)c2nccc3ccsc23)cc1	> 10000 nM	> 10000 nM	–	–	–	–
COc1ccccc1N(C)c1ncnc2ccsc12	> 10000 nM	> 10000 nM	–	–	–	–
COc1ccc(N(C)c2nc(C)nc3sc(C)c(C)c23)cc1	21 nM	91 nM	< 1000 nM	–	–	–
COc1ccc(N(C)c2nc(C)nc3sccc23)cc1	8 nM	16 nM	< 1000 nM	Dose-dependent effect	90%	< 10%
COc1ccc(N(C)c2ncnc3cc(I)sc23)cc1	> 10000 nM	> 10000 nM	–	–	–	–
COc1ccc(N(C)c2ncnc3ccsc23)cc1OC	1700 nM	2800 nM	–	–	–	–
COc1ccc(N(C)c2ncnc3cc(-c4cccnc4)sc23)cc1	> 10000 nM	> 10000 nM	–	–	–	–
c1ccc(-c2cc3ncnc(NCc4ccc5c(c4)OCO5)c3s2)cc1	1000 nM	700 nM	–	–	–	–
COC(=O)c1ccc(N(C)c2ncnc3ccsc23)cc1	190 nM	340 nM	–	–	–	–
COc1ccc(N(C)c2ncnc3c(C)csc23)cc1	560 nM	560 nM	–	–	–	–
COc1ccc(N(C)c2nc(C)nc3ccsc23)cc1	14 nM	32 nM	< 1000 nM	–	–	–
COc1cccc(N(C)c2ncnc3ccsc23)c1	> 10000 nM	> 10000 nM	–	–	–	–

The next lines start with results.

EC50 [1]	EC50 [2]	IC50 [3]	SMILES	Activity [4]	inhibition in vivo at 75 mg/kg [5]	Activity [6]
> 10000 nM	> 10000 nM	–	COc1ccc(Nc2nc(C)nc3scc(C)c23)cc1	–	–	–
> 10000 nM	> 10000 nM	–	COc1ccc(Nc2ncnc3scc(C)c23)cc1	–	–	–
> 10000 nM	> 10000 nM	–	c1nc(NCc2ccc3c(c2)OCO3)c2sccc2n1	–	–	–
> 10000 nM	> 10000 nM	–	c1ccc(-c2cc3ncnc(Nc4ccc5c(c4)OCO5)c3s2)cc1	–	–	–
24 nM	53 nM	< 1000 nM	COc1ccc(N(C)c2ncnc3sc(C)c(C)c23)cc1	–	–	–
52 nM	240 nM	< 1000 nM	COc1ccc(N(C)c2ncnc3ccsc23)cc1	–	–	–
240 nM	310 nM	–	COc1ccc(N(C)c2nc(C)nc3c(C)csc23)cc1	–	–	–
15 nM	25 nM	< 1000 nM	COc1ccc(N(C)c2ncnc3scc(C)c23)cc1	–	–	–
340 nM	630 nM	–	COc1ccc(N(C)c2nc(-c3ccccc3)nc3ccsc23)cc1	–	–	–
4 nM	15 nM	< 1000 nM	COc1ccc(N(C)c2nc(C)nc3scc(C)c23)cc1	–	–	–
